Laboratory results: ChEMBL document CHEMBL1128602, “Potent in vitro and in vivo inhibitors of platelet aggregation based upon the Arg-Gly-Asp sequence of fibrinogen. (Aminobenzamidino)succinyl (ABAS) series of orally active fibrinogen receptor antagonists” (J Med Chem, 1995)
Each block holds one compound with its values, some of them ahead of it.

How the values were obtained:
Canis familiaris [1] = test: Duration of action to obtain >20% ex vivo collagen induced platelet aggregation was reported, after 20 mg/kg (post-ig) into dogs; Duration of time >6, < 24; type: functional, Canis lupus familiaris
In short: (§1)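 Ester prodrugs dosed orally by capsule to conscious beagle dogs (n = 2). Citrated cephalic-vein blood (2 mL) drawn before and at set times after dosing for 24 h or until back to baseline. PRP made by spinning at 260g for 6 min. Aggregation induced with equine tendon collagen (final 33 μg/mL) at 37 °C and followed for 3 min. Duration is the time with >20% inhibition versus predose control.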

[2] = Area under curve was determined by HPLC at a dosage of 2.27 mg/kg administered intravenously by bolus method in dog; type: ADME, organism-based, Canis lupus familiaris; set-up: dose 2.27 mg/kg, route intravenous; conditions: in vivo, iv
In short: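 Female dogs (7–12 kg, n = 3), fasted 18 h. Aqueous saline solution injected into a radial vein (0.5 mL/kg) over 2–3 min. Femoral vein blood (3.5 mL) taken at 0.25, 0.5, 1, 2, 3, 5, 8, 13 and 24 h, put on ice, centrifuged, plasma held at –20 °C. Acid level in plasma measured by HPLC; AUC by trapezoidal method extrapolated to infinity and back to zero.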

Canis familiaris [3] = test: Duration of action to obtain >20% ex vivo collagen induced platelet aggregation was reported, after 5 mg/kg (post-ig) into dogs.; type: functional, Canis lupus familiaris; in short: as §1
Canis familiaris [4] = test: Duration of action to obtain >20% ex vivo collagen induced platelet aggregation was reported, after 10 mg/kg (post-ig) into dogs.; type: functional, Canis lupus familiaris; in short: as §1
Canis familiaris [5] = test: Duration of action to obtain >20% ex vivo collagen induced platelet aggregation was reported, after 20 mg/kg (post-ig) into dogs.; type: functional, Canis lupus familiaris; in short: as §1
Canis familiaris [6] = test: Duration of action to obtain >20% ex vivo collagen induced platelet aggregation was reported, after […] 5 mg/kg orally (post-ig) into dogs.; type: functional, Canis lupus familiaris; conditions: route oral; in short: as §1
Canis familiaris [7] = test: Duration of action to obtain >20% ex vivo collagen induced platelet aggregation was reported, after 20 mg/kg (post-ig) into dogs; duration of time >6, <24; type: functional, Canis lupus familiaris; in short: as §1
Canis familiaris [8] = test: Duration of action to obtain >20% ex vivo collagen induced platelet aggregation was reported, after 20 mg/kg (post-ig) into dogs; duration of time >3, <6; type: functional, Canis lupus familiaris; in short: as §1
Canis familiaris [9] = test: Duration of action to obtain >20% ex vivo collagen induced platelet aggregation was reported, after 10 mg/kg (post-ig) into dogs; duration of time >6, <24; type: functional, Canis lupus familiaris; in short: as §1
[10] = Area under curve of acid 2a was determined by HPLC at a dosage of 54.5 mg/kg administered intragastrically by gavage method in dog; type: ADME, organism-based; set-up: dose 54.5 mg/kg, route intragastric; conditions: in vivo, po
In short: (§2)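 Six female dogs, 7–12 kg, three per group, fasted 18 h. Prodrug ester given intragastrically as aqueous solution (2 mL/kg) by gavage or in gelatin capsule. Blood (3.5 mL) drawn via femoral vein catheter at 0.5, 1, 1.5, 2, 3, 5, 8, 13, 24 and 48 h, kept on ice, centrifuged, plasma stored at –20 °C. Acid measured in plasma by HPLC; AUC by trapezoidal method, extrapolated to infinity and back to zero.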

Canis familiaris [11] = test: Area under curve of acid 2a was determined by HPLC at a dosage of 5.45 mg/kg administered intragastrically by capsule method in dog; type: ADME, organism-based, Canis lupus familiaris; set-up: dose 5.45 mg/kg, route intragastric; conditions: in vivo, po; in short: as §2
Canis familiaris [12] = test: Area under curve of acid 2a was determined by HPLC at a dosage of 54.5 mg/kg administered intragastrically by capsule method in dog; type: ADME, organism-based, Canis lupus familiaris; set-up: dose 54.5 mg/kg, route intragastric; conditions: in vivo, po; in short: as §2
Canis familiaris [13] = test: Area under curve of acid 2a was determined by HPLC at a dosage of 5.45 mg/kg administered intragastrically by gavage method in dog; type: ADME, organism-based, Canis lupus familiaris; set-up: dose 5.45 mg/kg, route intragastric; conditions: in vivo, po; in short: as §2

Compound: CCOC(=O)CC(NC(=O)CCC(=O)Nc1ccc(C(=N)N)cc1)c1ccccc1 (stereo not drawn)
Duration time (Canis familiaris [1]): >6 h

AUC [2]: 2490 ng·h/mL
Compound: C#C[C@H](CC(=O)O)NC(=O)CCC(=O)Nc1ccc(C(=N)N)cc1

Compound: CCOC(=O)CC(NC(=O)CCC(=O)Nc1ccc(C(=N)N)cc1)c1cnc2ccccc2c1 (stereo not drawn)
Duration time (Canis familiaris [3]): <6 h

Compound: CCOC(=O)CC(NC(=O)CCC(=O)Nc1ccc(C(=N)N)cc1)c1cccnc1 (stereo not drawn)
Duration time (Canis familiaris [3]): >6 h | Duration time (Canis familiaris [4]): >24 h

Compound: C=CC(CC(=O)OCC)NC(=O)CCC(=O)Nc1ccc(C(=N)N)cc1 (stereo not drawn)
Duration time (Canis familiaris [5]): >24 h

Compound: CCOC(=O)CC(NC(=O)CCC(=O)Nc1ccc(C(=N)N)cc1)c1ccc2c(c1)OCO2 (stereo not drawn)
Duration time (Canis familiaris [6]): >24 h

Compound: CCOC(=O)CC(Cc1ccccc1)NC(=O)CCC(=O)Nc1ccc(C(=N)N)cc1 (stereo not drawn)
Duration time (Canis familiaris [7]): >6 h

Compound: CCOC(=O)CC(C)NC(=O)CCCCc1ccc(C(=N)N)cc1 (stereo not drawn)
Duration time (Canis familiaris [7]): >6 h

Compound: CCOC(=O)CC(Cc1ccccc1)NC(=O)CCCCc1ccc(C(=N)N)cc1 (stereo not drawn)
Duration time (Canis familiaris [8]): >3 h

Compound: CCOC(=O)CC(NC(=O)CCC(=O)Nc1ccc(C(=N)N)cc1)c1ccc(OCC)nc1 (stereo not drawn)
Duration time (Canis familiaris [3]): <6 h

Compound: CCOC(=O)CC(NC(=O)CCCCc1ccc(C(=N)N)cc1)c1ccccc1 (stereo not drawn)
Duration time (Canis familiaris [9]): >6 h

Compound: CCOC(=O)CC(C)NC(=O)CCC(=O)Nc1ccc(C(=N)N)cc1 (stereo not drawn)
Duration time (Canis familiaris [5]): >30 h

AUC [10]: 31700 ng·h/mL | AUC (Canis familiaris [11]): 2660 ng·h/mL | AUC (Canis familiaris [12]): 31200 ng·h/mL | AUC (Canis familiaris [13]): 2730 ng·h/mL
Compound: C#C[C@H](CC(=O)OCC)NC(=O)CCC(=O)Nc1ccc(C(=N)N)cc1 [XEMILOFIBAN]
Duration time (Canis familiaris [4]): >24 h
